Assay results from ChEMBL document CHEMBL1139460 (J Med Chem, 2005).
Activity calls are given as the source filed them. No cut-off for these calls is given here.

Key:
[1] = molecular target: T1, GABA-A receptor; alpha-2/beta-3/gamma-2 (Homo sapiens) (UniProt P18507+P28472+P47869); assay: Efficacy at human recombinant GABAA alpha-2-beta-3-gamma-2 receptor expressed in Xenopus laevis oocytes by two electrode voltage clamp method relative to GABA; type: cell-based; details: Oocyte
Summary of the method: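 Human α2β3γ2 GABA-A receptors were transiently expressed in Xenopus oocytes and recorded by two-electrode voltage clamp. […] Efficacy is the percent modulation of the submaximal GABA EC20 ion current.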

[2] = molecular target: T2, GABA-A receptor; alpha-1/beta-3/gamma-2 (Homo sapiens) (UniProt P14867+P18507+P28472); assay: Efficacy at human recombinant GABAA alpha-1-beta-3-gamma-2 receptor expressed in L(tk-) cells by two electrode voltage clamp method relative to GABA; type: cell-based
Summary of the method: (§1)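 Receptors stably expressed in L(tk-) fibroblasts; percent modulation of the submaximal (EC20) GABA response, multiple drug concentrations assessed.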

[3] = molecular target: T3, GABA-A receptor; alpha-1/beta-3/gamma-2 (Homo sapiens, UniProt P14867+P18507+P28472); assay: Displacement of [3H]Ro 15-1788 from human recombinant GABAA alpha-1-beta-3-gamma-2 receptor expressed in L(tk-) cells; type: cell-based
T3 sequence (P14867 whole entry): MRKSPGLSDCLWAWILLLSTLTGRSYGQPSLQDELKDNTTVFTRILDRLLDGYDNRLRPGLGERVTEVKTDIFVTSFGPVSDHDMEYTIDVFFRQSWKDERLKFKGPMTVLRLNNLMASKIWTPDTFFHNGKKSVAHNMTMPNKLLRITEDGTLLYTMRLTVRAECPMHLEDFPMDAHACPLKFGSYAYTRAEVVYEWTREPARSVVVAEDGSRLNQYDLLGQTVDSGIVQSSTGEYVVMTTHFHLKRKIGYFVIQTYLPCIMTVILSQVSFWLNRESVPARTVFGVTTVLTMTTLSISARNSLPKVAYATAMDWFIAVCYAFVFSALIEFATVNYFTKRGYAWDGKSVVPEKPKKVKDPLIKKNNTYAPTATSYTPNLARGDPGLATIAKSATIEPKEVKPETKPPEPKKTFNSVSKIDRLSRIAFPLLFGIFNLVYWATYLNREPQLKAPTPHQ
T3 sequence (P18507 whole entry): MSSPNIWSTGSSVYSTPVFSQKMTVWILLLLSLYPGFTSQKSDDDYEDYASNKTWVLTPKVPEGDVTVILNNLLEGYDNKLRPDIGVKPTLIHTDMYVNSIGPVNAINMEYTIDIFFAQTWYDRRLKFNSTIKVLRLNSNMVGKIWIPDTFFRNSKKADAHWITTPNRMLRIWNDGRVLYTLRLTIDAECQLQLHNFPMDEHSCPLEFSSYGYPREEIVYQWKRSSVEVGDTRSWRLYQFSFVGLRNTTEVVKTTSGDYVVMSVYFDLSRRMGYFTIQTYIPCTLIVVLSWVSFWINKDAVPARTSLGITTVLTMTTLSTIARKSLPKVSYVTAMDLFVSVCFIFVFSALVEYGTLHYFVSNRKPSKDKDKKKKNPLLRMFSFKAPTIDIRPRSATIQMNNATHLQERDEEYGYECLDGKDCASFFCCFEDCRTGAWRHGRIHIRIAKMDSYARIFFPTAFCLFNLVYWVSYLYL
T3 sequence (P28472 whole entry): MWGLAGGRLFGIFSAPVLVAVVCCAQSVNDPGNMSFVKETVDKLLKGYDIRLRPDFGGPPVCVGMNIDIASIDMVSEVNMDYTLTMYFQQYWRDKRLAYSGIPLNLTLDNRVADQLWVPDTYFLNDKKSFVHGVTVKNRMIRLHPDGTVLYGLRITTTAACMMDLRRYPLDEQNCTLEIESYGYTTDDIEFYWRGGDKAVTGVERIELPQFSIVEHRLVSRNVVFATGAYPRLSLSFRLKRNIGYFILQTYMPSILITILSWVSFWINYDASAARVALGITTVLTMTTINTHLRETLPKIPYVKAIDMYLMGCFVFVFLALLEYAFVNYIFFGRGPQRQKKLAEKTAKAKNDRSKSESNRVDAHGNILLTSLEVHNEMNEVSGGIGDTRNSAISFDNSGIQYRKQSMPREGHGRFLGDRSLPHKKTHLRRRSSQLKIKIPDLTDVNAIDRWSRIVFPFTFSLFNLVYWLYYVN

[4] = molecular target: T4, GABA-A receptor; alpha-3/beta-3/gamma-2 (Homo sapiens, UniProt P18507+P28472+P34903); assay: Displacement of [3H]Ro 15-1788 from human recombinant GABAA alpha-3-beta-3-gamma-2 receptor expressed in L(tk-) cells; type: cell-based
T4 sequence (P18507 whole entry): T3 sequence (P18507 whole entry)
T4 sequence (P28472 whole entry): T3 sequence (P28472 whole entry)
T4 sequence (P34903 whole entry): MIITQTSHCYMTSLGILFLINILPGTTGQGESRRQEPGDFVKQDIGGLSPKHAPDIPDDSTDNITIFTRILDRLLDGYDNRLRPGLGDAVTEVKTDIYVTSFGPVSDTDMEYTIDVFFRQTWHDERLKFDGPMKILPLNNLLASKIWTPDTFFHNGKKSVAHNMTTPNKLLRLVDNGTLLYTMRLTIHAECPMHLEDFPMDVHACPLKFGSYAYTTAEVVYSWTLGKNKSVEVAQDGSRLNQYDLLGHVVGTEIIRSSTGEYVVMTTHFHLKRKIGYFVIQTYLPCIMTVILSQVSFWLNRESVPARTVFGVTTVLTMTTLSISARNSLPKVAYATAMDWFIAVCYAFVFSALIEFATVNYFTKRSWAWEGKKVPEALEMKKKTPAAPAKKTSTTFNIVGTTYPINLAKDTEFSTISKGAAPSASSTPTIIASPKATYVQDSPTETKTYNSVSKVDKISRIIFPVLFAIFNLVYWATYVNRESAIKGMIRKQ

[5] = molecular target: T5, GABA-A receptor; alpha-2/beta-3/gamma-2 (Homo sapiens, UniProt P18507+P28472+P47869); assay: Displacement of [3H]Ro 15-1788 from human recombinant GABAA alpha-2-beta-3-gamma-2 receptor expressed in L(tk-) cells; type: cell-based
T5 sequence (P18507 whole entry): T3 sequence (P18507 whole entry)
T5 sequence (P28472 whole entry): T3 sequence (P28472 whole entry)
T5 sequence (P47869 whole entry): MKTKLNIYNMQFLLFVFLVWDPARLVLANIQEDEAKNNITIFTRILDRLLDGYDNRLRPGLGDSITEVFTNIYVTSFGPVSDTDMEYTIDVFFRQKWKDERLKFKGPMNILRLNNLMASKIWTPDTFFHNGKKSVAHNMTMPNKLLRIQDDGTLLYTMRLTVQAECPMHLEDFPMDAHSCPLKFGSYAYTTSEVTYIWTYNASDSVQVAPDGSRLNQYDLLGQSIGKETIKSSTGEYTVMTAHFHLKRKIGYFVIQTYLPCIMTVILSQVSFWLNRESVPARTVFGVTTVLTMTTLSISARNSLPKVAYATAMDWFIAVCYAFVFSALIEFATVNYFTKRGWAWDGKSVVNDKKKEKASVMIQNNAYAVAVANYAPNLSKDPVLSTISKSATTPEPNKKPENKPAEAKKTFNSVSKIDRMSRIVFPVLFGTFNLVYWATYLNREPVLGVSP

[6] = molecular target: T6, GABA-A receptor; alpha-3/beta-3/gamma-2 (Homo sapiens) (UniProt P18507+P28472+P34903); assay: Efficacy at human recombinant GABAA alpha-3-beta-3-gamma-2 receptor expressed in L(tk-) cells by two electrode voltage clamp method relative to GABA; type: cell-based; summary of the method: as §1
[7] = molecular target: T6, GABA-A receptor; alpha-3/beta-3/gamma-2 (Homo sapiens); assay: Efficacy at human recombinant GABAA alpha-3-beta-3-gamma-2 receptor expressed in Xenopus laevis oocytes by two electrode voltage clamp method relative to GABA; type: cell-based; details: Oocyte
[8] = molecular target: T2, GABA-A receptor; alpha-1/beta-3/gamma-2 (Homo sapiens); assay: Efficacy at human recombinant GABAA alpha-1-beta-3-gamma-2 receptor expressed in Xenopus laevis oocytes by two electrode voltage clamp method relative to GABA; type: cell-based; details: Oocyte
[9] = Half life in rat; type: ADME, organism-based; details: in vivo
[10] = Bioavailability in rat; type: ADME, organism-based; details: in vivo
[11] = system: Rattus norvegicus; assay: Anxiolytic effect in rat at 3 mg/kg, po by anxiety assay; type: functional, organism-based; set-up: dose 3 mg/kg
[12] = Half life in dog; type: ADME, organism-based, Canis lupus familiaris; details: in vivo
[13] = system: Rattus norvegicus; assay: Receptor occupancy at GABAA receptor in rat at 3 mg/kg, po; type: functional
[14] = system: Rattus norvegicus; assay: Receptor occupancy at GABAA receptor in rat at 30 mg/kg, po; type: functional
[15] = system: Rattus norvegicus; assay: Anxiolytic effect in rat at 1 mg/kg, po by anxiolytic assay; type: functional, organism-based; set-up: dose 1 mg/kg
[16] = Bioavailability in dog; type: ADME, organism-based, Canis lupus familiaris; details: in vivo
[17] = system: Rattus norvegicus; assay: Sedative effect in orally dosed rat at by chain-pulling assay; type: functional, organism-based
[18] = system: Rattus norvegicus; assay: Receptor occupancy at GABAA receptor in rat at 1 mg/kg, po; type: functional
[19] = system: Mus musculus; assay: Receptor occupancy in vivo by displacement of [3H]Ro 15-1788 binding from GABAA receptor in orally dosed Swiss Webster mouse; type: functional; details: po, read-out: ID50 (the source's name)
[20] = molecular target: T1, GABA-A receptor; alpha-2/beta-3/gamma-2 (Homo sapiens); assay: Efficacy at human recombinant GABAA alpha-2-beta-3-gamma-2 receptor expressed in L(tk-) cells by two electrode voltage clamp method relative to GABA; type: cell-based; summary of the method: as §1

| SMILES | Efficacy [1] | Efficacy [2] | Ki [3] | Ki [4] | Ki [5] | Efficacy [6] | Efficacy [7] | Efficacy [8] | also measured |
| --- | --- | --- | --- | --- | --- | --- | --- | --- | --- |
| CN1C(=O)CN=C(c2ccccc2)c2cc(Cl)ccc21 | 115% |  |  |  |  |  |  |  |  |
| Cn1ncnc1COc1nn2c(-c3ccccc3)nnc2cc1C1CCCC1 |  | 47% | 0.38 nM | 0.34 nM | 0.73 nM | 63% |  |  |  |
| Cn1ncnc1COc1nn2c(-c3ccccc3)nnc2cc1-c1ccccc1 |  |  | 0.78 nM | 1.2 nM | 2.6 nM |  | 115% | 94% |  |
| CCn1ncnc1COc1nn2c(-c3ccccc3F)nnc2cc1C(C)(C)C [MK-0777] |  |  | 0.27 nM | 0.2 nM | 0.31 nM |  |  |  | half-life [9]: 1.4 h; bioavailability [10]: 35%; Activity [11]: Active; half-life [12]: 1.5 h; Activity [13]: 88%; Activity [14]: 99%; Activity [15]: Active; bioavailability [16]: 53%; Activity [17]: inactive; Activity [18]: 70%; ED50 [19]: 0.42 mg/kg |
| Cn1ncnc1COc1nn2c(-c3ccccc3)nnc2cc1C(C)(C)C |  | 0% | 0.36 nM | 0.14 nM |  | 34% |  |  |  |
| c1ccc(-c2cc3nnc(-c4ccccc4)n3nc2OCc2ccccn2)cc1 |  |  | 1.1 nM | 1.8 nM | 2.9 nM |  | 77% | 80% |  |
| Cn1ncnc1COc1nn2c(-c3ccccc3)nnc2cc1C1CCCCC1 |  |  | 6.2 nM | 4.8 nM | 14 nM |  | 109% | 65% |  |
| Cc1ccc(-c2nc3ccc(C)cn3c2CC(=O)N(C)C)cc1 | 123% |  |  |  |  |  |  | 160% |  |
| Cn1ncnc1COc1nn2c(-c3ccccc3)nnc2cc1C1CCC1 |  | 27% | 0.23 nM | 0.17 nM | 0.25 nM | 72% |  |  | Efficacy [20]: 41% |
| c1ccc(-c2nnc3c4c(c(OCc5ccccn5)nn23)C2CCC4CC2)cc1 | 23% |  |  | 12 nM |  |  | 38% | 51% |  |
